Results gathered from unrelated publications.
Compare with care: the assays were run in different laboratories.
Target: Mitogen-activated protein kinase kinase kinase 11 (MAP3K11, Homo sapiens, UniProt Q16584)

For COc1ncccc1-c1cnn2ccc(N3CCN(C(=O)OC(C)C)CC3)nc12, the remaining binding was 76% (binding, competition with immobilised ligand; 1 µM).
The inhibition of Cn1cc(-c2cc(F)cc(N3CCn4c(cc5c4CCCC5)C3=O)c2CO)cc(Nc2ccc(N3CCN(C4COC4)CC3)cn2)c1=O is reported as 0% (enzyme activity, inhibitor; 0.1 µM).
O=c1[nH]c2ccccc2n1C1CCN(Cc2ccc(-c3[nH]c4cc5ncnc5cc4nc3-c3ccccc3)cc2)CC1 gave a remaining signal of 94.6% (cell-free assay; 0.5 µM).
The remaining binding of N#CC1(c2ccccn2)CCN(Cc2cc(C(=O)O)c(=O)n3ccccc23)CC1 is reported as 100% (cell-free assay, competition with immobilised ligand; 1 µM).
Cc1nn(C)cc1-c1nc2c(N3CCN(Cc4ccc(Cl)cc4)CC3)c(Cl)cnc2[nH]1 gave a remaining binding of 9.8% (binding, competition with immobilised ligand; 1 µM).
For Nc1ncc(-c2nc(N3CCOCC3)nc(N3CCOCC3)n2)c(C(F)F)n1, the remaining binding was 47% (binding, competition with immobilised ligand; 10 µM).
Cn1cncc1[C@](O)(COc1ccc(C#N)cc1-c1ccc(OC(F)(F)F)cc1)c1ccc(C#N)cc1 gave a remaining binding of 86% (cell-free assay, competition with immobilised ligand; 1 µM).
With Cn1cc(-c2cccc(N3CCc4c(sc5c4CC(C)(C)C5)C3=O)c2CO)cc(Nc2ccncn2)c1=O the inhibition was -4% (enzyme activity, inhibitor; 1 µM).
For CC(C)(C)c1cc(C=C(C#N)C#N)cc(Br)c1O, the remaining activity was 97.4% (enzyme activity, inhibitor; 0.5 µM).
